Results published in ChEMBL document CHEMBL3091430, “Design and evaluation of xanthine based adenosine receptor antagonists: potential hypoxia targeted immunotherapies” (Bioorg Med Chem, 2013).
The source made the active and inactive calls. The rule behind the calls is not given here.

Assays:
[1] = Photostability of the compound assessed as compound remaining after 2 weeks by HPLC analysis; type: physicochemical; settings: 336 h
[2] = Partition coefficient, log K of the compound; type: physicochemical; settings: octanol/water
[3] = Octanol-water partition coefficient, log P of the compound by HPLC analysis; type: physicochemical
Lymphocyte = test: Induction of mAB-CD3-mediated IFN-gamma production in CGS-21680-treated C57/BL6 mouse lymphocytes at 0.5 uM after 24 hrs by ELISA; type: functional, cell-based
Method in brief: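 C57/BL6 mouse splenic lymphocytes activated with 0.1 μg/mL anti-CD3 mAb, then immediately given 1, 10 or 100 nM CGS 21680 with or without antagonist at 0.5 μM. Supernatant IFN-gamma measured after 24 h by sandwich ELISA (paired mAb with standard), in pg/mL; triplicates, mean ± SEM.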

[4] = molecular target: Adenosine receptor A2a (Mus musculus) (UniProt Q60613); test: Antagonist activity at adenosine A2A receptor in C57/BL6 mouse lymphocytes assessed as inhibition of CGS-21680-mediated cAMP accumulation after 15 mins by ELISA; type: functional, cell-based
Sequence of Adenosine receptor A2a (Mus musculus) (Q60613 whole entry): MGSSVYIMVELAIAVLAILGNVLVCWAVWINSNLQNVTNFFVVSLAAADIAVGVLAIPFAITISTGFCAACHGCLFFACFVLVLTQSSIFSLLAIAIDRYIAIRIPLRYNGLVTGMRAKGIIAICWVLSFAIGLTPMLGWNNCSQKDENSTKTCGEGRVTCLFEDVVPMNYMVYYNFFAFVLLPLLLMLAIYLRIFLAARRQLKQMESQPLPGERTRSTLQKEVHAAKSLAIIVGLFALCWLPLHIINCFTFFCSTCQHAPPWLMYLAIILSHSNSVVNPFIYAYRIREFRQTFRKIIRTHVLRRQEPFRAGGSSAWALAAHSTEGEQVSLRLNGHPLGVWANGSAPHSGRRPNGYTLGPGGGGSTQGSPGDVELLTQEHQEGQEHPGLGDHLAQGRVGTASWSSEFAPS
Method in brief: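 Splenic lymphocytes from C57/BL6 mice stimulated with 1 μM CGS 21680 (A2AR agonist), with or without antagonist over 0.1–10 μM; 15 min at 37 °C, stopped with 1 N HCl. Intracellular cAMP quantified by ELISA, expressed as pmol/million cells; triplicate samples, mean ± SEM.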

[5] = Half life in rat; type: ADME, organism-based; settings: in vivo
[6] = Photostability of the compound assessed as compound remaining measured within 7 days by HPLC analysis; type: physicochemical; settings: read-out: Stability
[7] = Photostability of the compound assessed as compound remaining measured within 24 hrs by HPLC analysis; type: physicochemical; settings: read-out: Stability
[8] = Half life in mouse at 20 mg/kg, ip by HPLC analysis; type: ADME, organism-based; design: dose 20 mg/kg, route intraperitoneal; settings: in vivo

SMILES	log K [2]	logP [3]	Activity (Lymphocyte)	other results
CCn1c(=O)c2c(nc(/C=C/c3ccc(C(=O)OCCOCCOCCOCCOCCOCCOCCOCCOC)c(OC)c3)n2C)n(CC)c1=O	0.145	2.8	Active	Stability [1]: Stable
CCn1c(=O)c2c(nc(/C=C/c3ccc(C(=O)OC)c(OC)c3)n2C)n(CC)c1=O				inhibition [4]: Active
CCn1c(=O)c2c(nc(/C=C/c3ccc(OC)c(OC)c3)n2C)n(CC)c1=O [ISTRADEFYLLINE]	0.162	2.98	Active	half-life [5]: 2 h; remaining at 168 h [6]: > 50%; remaining at 24 h [7]: 10%
Nc1nc(NCCc2ccc(O)cc2)nc2nc(-c3ccco3)nn12 [ZM-241385]				half-life [8]: < 1 h
